From ChEMBL document CHEMBL3588802, “Thiol activated prodrugs of sulfur dioxide (SO2) as MRSA inhibitors” (Bioorg Med Chem Lett, 2015)
Values after ≈ are worked out from the molar mass of the structure shown. Active and inactive are the calls of the source. No cut-off for these calls is given here.

Assays:
[1] = tested on: Staphylococcus aureus; experiment: Antibacterial activity against methicillin-sensitive Staphylococcus aureus after 18 to 20 hrs by microbroth dilution method; format: functional
[2] = tested on: Enterococcus faecalis; experiment: Antibacterial activity against Enterococcus faecalis after 18 to 20 hrs by microbroth dilution method; format: functional
[3] = tested on: Escherichia coli; experiment: Antibacterial activity against Escherichia coli after 18 to 20 hrs by microbroth dilution method; format: functional
[4] = tested on: Staphylococcus aureus; experiment: Antibacterial activity against methicillin-resistant Staphylococcus aureus after 18 to 20 hrs by microbroth dilution method; format: functional
[5] = tested on: Staphylococcus aureus; experiment: Antibacterial activity against patient-derived methicillin-resistant Staphylococcus aureus 7419 after 18 to 20 hrs by microbroth dilution method; format: functional
In short: (§1)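 Patient-derived MRSA clinical isolates from the Department of Microbiology, Nizam's Institute of Medical Sciences, Hyderabad. MIC determined by broth dilution.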

[6] = tested on: Staphylococcus aureus; experiment: Antibacterial activity against patient-derived methicillin-resistant Staphylococcus aureus B19506 after 18 to 20 hrs by microbroth dilution method; format: functional; in short: as §1
[7] = tested on: Staphylococcus aureus; experiment: Antibacterial activity against patient-derived methicillin-resistant Staphylococcus aureus 7425 after 18 to 20 hrs by microbroth dilution method; format: functional; in short: as §1
[8] = tested on: Staphylococcus aureus; experiment: Antibacterial activity against patient-derived methicillin-resistant Staphylococcus aureus 7386 after 18 to 20 hrs by microbroth dilution method; format: functional; in short: as §1
[9] = tested on: Staphylococcus aureus; experiment: Antibacterial activity against patient-derived methicillin-resistant Staphylococcus aureus K1 after 18 to 20 hrs by microbroth dilution method; format: functional; in short: as §1
[10] = tested on: Staphylococcus aureus; experiment: Induction of intracellular thiol depletion in Staphylococcus aureus after 60 mins by monobromobimane-based fluorescence assay relative to control
[11] = tested on: Staphylococcus aureus; experiment: Induction of intracellular thiol depletion in Staphylococcus aureus after 60 mins by monobromobimane-based fluorescence assay relative to control; format: functional, organism-based
[12] = tested on: Staphylococcus aureus; experiment: Induction of intracellular oxidative species generation in methicillin-sensitive Staphylococcus aureus 29213 at 0.5 to 8 ug/ml after 1 hr by DCFH2-DA dye-based fluorescence assay; format: functional, organism-based
In short: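 Intracellular oxidative species in S. aureus are read as fluorescence of 2,7-dichlorodihydrofluorescein-diacetate (DCFH2-DA) after exposure to compound.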

[13] = Cytotoxicity against human A549 cells after 72 hrs by MTT assay; format: cell-based
[14] = Selectivity index, ratio of GI50 for human A549 cells to MIC for Staphylococcus aureus
In short: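 Selectivity index calculated as GI50 in A549 lung carcinoma cells divided by MIC.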

Row | SMILES | MIC [1] [µg/mL] | MIC [2] [µg/mL] | MIC [3] [µg/mL] | MIC [4] [µg/mL] | other results
1 | C=CCN(c1ccccc1OC)S(=O)(=O)c1ccc([N+](=O)[O-])cc1[N+](=O)[O-] | 8 (≈ 20.3 µM) | > 32 | > 32 | 4 (≈ 10.2 µM) | 
2 | O=C(O)c1cn(C2CC2)c2cc(N3CCNCC3)c(F)cc2c1=O [CIPROFLOXACIN] |  |  | ≤ 0.00075 | 0.25 (≈ 0.754 µM) | MIC [5]: > 4 µg/mL; MIC [6]: 32 µg/mL (≈ 96.6 µM); MIC [7]: > 4 µg/mL; MIC [8]: > 4 µg/mL; MIC [9]: 0.5 µg/mL (≈ 1.51 µM)
3 | C#CCN(Cc1ccccc1)S(=O)(=O)c1ccc([N+](=O)[O-])cc1[N+](=O)[O-] | 4 (≈ 10.7 µM) | 16 (≈ 42.6 µM) | > 32 | 4 (≈ 10.7 µM) | 
4 | C[C@@H](O)[C@H]1C(=O)N2C(C(=O)O)=C(S[C@@H]3CN[C@H](C(=O)N(C)C)C3)[C@H](C)[C@H]12 [MEROPENEM] |  |  |  | 16 (≈ 41.7 µM) | MIC [5]: 16 µg/mL (≈ 41.7 µM); MIC [6]: 1 µg/mL (≈ 2.61 µM); MIC [7]: 4 µg/mL (≈ 10.4 µM); MIC [8]: > 32 µg/mL; MIC [9]: 0.5 µg/mL (≈ 1.3 µM)
5 | COc1ccccc1NS(=O)(=O)c1ccc([N+](=O)[O-])cc1[N+](=O)[O-] | 8 (≈ 22.6 µM) | 16 (≈ 45.3 µM) | > 32 | 8 (≈ 22.6 µM) | 
6 | COc1ccc(CN(CCCN(Cc2ccccc2)S(=O)(=O)c2ccc([N+](=O)[O-])cc2[N+](=O)[O-])S(=O)(=O)c2ccc([N+](=O)[O-])cc2[N+](=O)[O-])cc1 | > 32 | > 32 | > 32 |  | 
7 | CCN1C(=O)C=CC1=O |  |  |  |  | Activity [10]: Active
8 | O=[N+]([O-])c1ccc(S(=O)(=O)Nc2ccccc2)c([N+](=O)[O-])c1 | 8 (≈ 24.7 µM) |  |  |  | 
9 | COc1ccccc1N(C)S(=O)(=O)c1ccc([N+](=O)[O-])cc1[N+](=O)[O-] | 16 (≈ 43.6 µM) | 16 (≈ 43.6 µM) | > 32 | 16 (≈ 43.6 µM) | 
10 | COc1ccc(NS(=O)(=O)c2ccc([N+](=O)[O-])cc2[N+](=O)[O-])cc1 | > 16 |  |  |  | 
11 | COc1ccc(CN(CCCN(Cc2ccccc2)S(=O)(=O)c2ccc([N+](=O)[O-])cc2[N+](=O)[O-])S(=O)(=O)c2ccc([N+](=O)[O-])cc2[N+](=O)[O-])c(OC)c1 | > 16 | > 32 | > 32 | > 32 | Activity [10]: inactive
12 | C=CCN(c1cccc(OC)c1)S(=O)(=O)c1ccc([N+](=O)[O-])cc1[N+](=O)[O-] | 8 (≈ 20.3 µM) | 16 (≈ 40.7 µM) | > 32 | 8 (≈ 20.3 µM) | 
13 | O=[N+]([O-])c1ccc(S(=O)(=O)N(CCCN(Cc2ccccc2)S(=O)(=O)c2ccc([N+](=O)[O-])cc2[N+](=O)[O-])Cc2ccccc2)c([N+](=O)[O-])c1 | > 16 |  |  |  | 
14 | COc1ccccc1N(CCCN(Cc1ccccc1)S(=O)(=O)c1ccc([N+](=O)[O-])cc1[N+](=O)[O-])S(=O)(=O)c1ccc([N+](=O)[O-])cc1[N+](=O)[O-] | > 32 |  |  |  | 
15 | COc1cccc(N(CCCN(Cc2ccccc2)S(=O)(=O)c2ccc([N+](=O)[O-])cc2[N+](=O)[O-])S(=O)(=O)c2ccc([N+](=O)[O-])cc2[N+](=O)[O-])c1 | > 32 |  |  |  | 
16 | COc1ccc(CNS(=O)(=O)c2ccc([N+](=O)[O-])cc2[N+](=O)[O-])cc1 | > 16 |  |  |  | 
17 | COc1cccc(NS(=O)(=O)c2ccc([N+](=O)[O-])cc2[N+](=O)[O-])c1 | 16 (≈ 45.3 µM) | > 32 | > 32 | 32 (≈ 90.6 µM) | 
18 | O=[N+]([O-])c1ccc(S(=O)(=O)NCc2ccccc2)c([N+](=O)[O-])c1 | > 16 |  |  |  | 
19 | C#CCN(c1ccccc1OC)S(=O)(=O)c1ccc([N+](=O)[O-])cc1[N+](=O)[O-] | 4 (≈ 10.2 µM) | 8 (≈ 20.4 µM) | > 32 | 8 (≈ 20.4 µM) | 
20 | NC[C@H]1O[C@H](O[C@H]2[C@H](O)[C@@H](O[C@H]3O[C@H](CO)[C@@H](O)[C@H](N)[C@H]3O)[C@H](N)C[C@@H]2N)[C@H](N)C[C@@H]1O [TOBRAMYCIN] |  |  |  | > 32 | MIC [5]: > 32 µg/mL; MIC [6]: > 32 µg/mL; MIC [7]: 1 µg/mL (≈ 2.14 µM); MIC [8]: > 32 µg/mL; MIC [9]: 8 µg/mL (≈ 17.1 µM)

Row | SMILES | MIC [1] [µg/mL] | MIC [2] [µg/mL] | MIC [3] [µg/mL] | MIC [4] [µg/mL] | other results
21 | C#CCN(CC)S(=O)(=O)c1ccc([N+](=O)[O-])cc1[N+](=O)[O-] | 16 (≈ 51.1 µM) | > 32 | > 32 | 16 (≈ 51.1 µM) | Activity [10]: inactive
22 | O=[N+]([O-])c1ccc(S(=O)(=O)N(CCCO)Cc2ccccc2)c([N+](=O)[O-])c1 | 16 (≈ 40.5 µM) | 32 (≈ 80.9 µM) | > 32 | 8 (≈ 20.2 µM) | 
23 | COc1ccc(N(CCCN(Cc2ccccc2)S(=O)(=O)c2ccc([N+](=O)[O-])cc2[N+](=O)[O-])S(=O)(=O)c2ccc([N+](=O)[O-])cc2[N+](=O)[O-])cc1 | > 32 |  |  |  | 
24 | COc1ccccc1N(Cc1ccccc1)S(=O)(=O)c1ccc([N+](=O)[O-])cc1[N+](=O)[O-] | > 32 | > 32 | > 32 |  | 
25 | O=[N+]([O-])c1ccc(S(=O)(=O)N(CCCN(c2ccccc2)S(=O)(=O)c2ccc([N+](=O)[O-])cc2[N+](=O)[O-])Cc2ccccc2)c([N+](=O)[O-])c1 | > 16 |  |  |  | 
26 | C#CCN(C)S(=O)(=O)c1ccc([N+](=O)[O-])cc1[N+](=O)[O-] | 8 (≈ 26.7 µM) | > 32 | > 32 | 8 (≈ 26.7 µM) | 
27 | O=[N+]([O-])c1ccc(S(=O)(=O)N(CCCN(c2ccccc2F)S(=O)(=O)c2ccc([N+](=O)[O-])cc2[N+](=O)[O-])Cc2ccccc2)c([N+](=O)[O-])c1 | > 32 |  |  |  | 
28 | CCN(c1ccccc1OC)S(=O)(=O)c1ccc([N+](=O)[O-])cc1[N+](=O)[O-] | 8 (≈ 21 µM) | > 32 | > 32 | 8 (≈ 21 µM) | 
29 | COc1ccccc1CN(CCCN(Cc1ccccc1)S(=O)(=O)c1ccc([N+](=O)[O-])cc1[N+](=O)[O-])S(=O)(=O)c1ccc([N+](=O)[O-])cc1[N+](=O)[O-] | > 32 | > 32 | > 32 |  | 
30 | COc1cccc(N(C)S(=O)(=O)c2ccc([N+](=O)[O-])cc2[N+](=O)[O-])c1 | 8 (≈ 21.8 µM) | 8 (≈ 21.8 µM) | > 32 | 4 (≈ 10.9 µM) | 
31 | CCCCN(c1ccccc1OC)S(=O)(=O)c1ccc([N+](=O)[O-])cc1[N+](=O)[O-] | > 32 | > 32 | > 32 |  | 
32 | C#CCN(c1cccc(OC)c1)S(=O)(=O)c1ccc([N+](=O)[O-])cc1[N+](=O)[O-] | 4 (≈ 10.2 µM) | 8 (≈ 20.4 µM) | > 32 | 4 (≈ 10.2 µM) | Activity [11]: Dose-dependent effect; Activity [12]: Active; GI50 at 72 h [13]: 27 µM; Selectivity Index [14]: 5.2; MIC [5]: 4 µg/mL (≈ 10.2 µM); MIC [6]: 2 µg/mL (≈ 5.11 µM); MIC [7]: 2 µg/mL (≈ 5.11 µM); MIC [8]: 2 µg/mL (≈ 5.11 µM); MIC [9]: 4 µg/mL (≈ 10.2 µM)
33 | CN(Cc1ccccc1)S(=O)(=O)c1ccc([N+](=O)[O-])cc1[N+](=O)[O-] | 8 (≈ 22.8 µM) |  |  |  | 
34 | C#CCN(Cc1ccc(OC)cc1)S(=O)(=O)c1ccc([N+](=O)[O-])cc1[N+](=O)[O-] | 8 (≈ 19.7 µM) | 16 (≈ 39.5 µM) | > 32 | 8 (≈ 19.7 µM) | 
35 | CCN(c1cccc(OC)c1)S(=O)(=O)c1ccc([N+](=O)[O-])cc1[N+](=O)[O-] | 8 (≈ 21 µM) | 8 (≈ 21 µM) | > 32 | 8 (≈ 21 µM) | 
36 | CCCN(c1ccccc1OC)S(=O)(=O)c1ccc([N+](=O)[O-])cc1[N+](=O)[O-] | > 32 | > 32 | > 32 |  | 
37 | O=[N+]([O-])c1ccc(S(=O)(=O)Nc2ccc(F)cc2)c([N+](=O)[O-])c1 | 16 (≈ 46.9 µM) |  |  |  | 
38 | CC(=O)NC[C@H]1CN(c2ccc(N3CCOCC3)c(F)c2)C(=O)O1 [LINEZOLID] |  |  |  | 1 (≈ 2.96 µM) | 
39 | C#CCN(Cc1cccc(OC)c1)S(=O)(=O)c1ccc([N+](=O)[O-])cc1[N+](=O)[O-] | 16 (≈ 39.5 µM) |  |  |  | 
40 | N#Cc1ccc(NS(=O)(=O)c2ccc([N+](=O)[O-])cc2[N+](=O)[O-])cc1 | > 16 |  |  |  | 
